Drawing on ChEMBL document CHEMBL1153170, “Novel imidazolopyrimidines as dual PI3-Kinase/mTOR inhibitors” (Bioorg Med Chem Lett, 2010), this text covers IC50 and inhibition for 20 compounds.

In experiment [1] the target is T1, Phosphatidylinositol 4,5-bisphosphate 3-kinase catalytic subunit alpha isoform (Homo sapiens, UniProt P42336). The experiment is described as follows: Inhibition of PI3Kalpha.
Experiment [2] has as its target Phosphatidylinositol 4,5-bisphosphate 3-kinase catalytic subunit gamma isoform (Homo sapiens, UniProt P48736). The experiment is described as follows: Inhibition of PI3Kgamma.
In experiment [3] the target is Serine/threonine-protein kinase mTOR (Homo sapiens, UniProt P42345). The experiment is described as follows: Inhibition of mTOR.
The target in experiment [4] is T1, Phosphatidylinositol 4,5-bisphosphate 3-kinase catalytic subunit alpha isoform. The experiment is described as follows: Inhibition of PI3Kalpha in human MDA-MB-361 cells assessed as reduction of phosphorylated Akt (T308) level after 4 hrs by Western blotting. It counts as cell-based. In a few lines: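 Cells seeded 24 h before 4 h compound exposure in complete growth medium, washed with cold PBS, lysed in Tris-HCl pH 7.5/NaCl/EDTA/EGTA/Triton buffer with phosphatase and protease inhibitors. Lysates resolved by SDS-PAGE, blotted to nitrocellulose, probed for phospho-Akt T308, total Akt, actin; HRP secondary, chemiluminescent detection.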

For experiment [5] the target is unchanged. Conditions: MDA-MB-361, 10 to 30 uM.
The subject of another experiment is MDA-MB-361. The experiment is described as follows: Growth inhibition of human MDA-MB-361 cells after 72 hrs by celltiter assay. The experiment is classed as functional, cell-based. The following applies: MDA-MB-361, 72 h. The essentials:
(§1)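 Cells from ATCC, maintained at 37 °C, 5% CO2 in growth medium with 10% fetal calf serum plus penicillin/streptomycin. Seeding density set per line's growth characteristics; 96-well format. Viable cells quantified by CellTiter 96 aqueous non-radioactive colorimetric proliferation assay after 72 h compound exposure.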

A short description of experiment [6]: Growth inhibition of human PC3MM2 cells after 72 hrs by celltiter assay. Conditions: PC3MM2, 72 h. It counts as functional, cell-based. The essentials:
as §1

The structures appear in SMILES notation. Calls of active or inactive are those of the source. No cut-off for these calls is given here.

Sequence of Phosphatidylinositol 4,5-bisphosphate 3-kinase catalytic subunit gamma isoform (P48736 whole entry, canonical isoform): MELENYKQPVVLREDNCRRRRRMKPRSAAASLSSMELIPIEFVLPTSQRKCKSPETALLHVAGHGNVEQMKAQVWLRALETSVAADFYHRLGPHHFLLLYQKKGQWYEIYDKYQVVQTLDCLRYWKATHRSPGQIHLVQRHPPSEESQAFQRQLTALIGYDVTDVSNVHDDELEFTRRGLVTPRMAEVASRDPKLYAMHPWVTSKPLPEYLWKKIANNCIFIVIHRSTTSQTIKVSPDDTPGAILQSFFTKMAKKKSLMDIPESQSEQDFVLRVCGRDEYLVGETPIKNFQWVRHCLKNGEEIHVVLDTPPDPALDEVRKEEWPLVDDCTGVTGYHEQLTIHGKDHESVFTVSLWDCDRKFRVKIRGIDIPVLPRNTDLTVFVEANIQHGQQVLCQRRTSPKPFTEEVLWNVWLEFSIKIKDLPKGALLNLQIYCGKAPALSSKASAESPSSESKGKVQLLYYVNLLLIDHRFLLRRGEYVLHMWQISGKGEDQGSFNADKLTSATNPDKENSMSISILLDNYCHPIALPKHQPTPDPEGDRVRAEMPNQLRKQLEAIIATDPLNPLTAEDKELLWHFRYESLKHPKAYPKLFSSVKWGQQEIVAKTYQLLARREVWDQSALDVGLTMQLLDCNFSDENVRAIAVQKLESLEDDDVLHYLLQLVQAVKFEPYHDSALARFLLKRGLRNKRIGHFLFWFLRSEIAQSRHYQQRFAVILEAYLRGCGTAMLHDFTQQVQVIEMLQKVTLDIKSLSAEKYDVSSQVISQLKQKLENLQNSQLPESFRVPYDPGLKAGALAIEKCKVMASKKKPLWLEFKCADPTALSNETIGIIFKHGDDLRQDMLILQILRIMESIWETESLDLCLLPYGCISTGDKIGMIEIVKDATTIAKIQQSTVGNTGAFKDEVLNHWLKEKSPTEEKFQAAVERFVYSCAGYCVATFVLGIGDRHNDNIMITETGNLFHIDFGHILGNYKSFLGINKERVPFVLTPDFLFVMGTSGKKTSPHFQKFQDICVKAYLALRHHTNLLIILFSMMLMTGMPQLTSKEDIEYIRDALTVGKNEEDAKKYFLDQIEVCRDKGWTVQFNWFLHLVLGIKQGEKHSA
T1 sequence (P42336 whole entry, canonical isoform): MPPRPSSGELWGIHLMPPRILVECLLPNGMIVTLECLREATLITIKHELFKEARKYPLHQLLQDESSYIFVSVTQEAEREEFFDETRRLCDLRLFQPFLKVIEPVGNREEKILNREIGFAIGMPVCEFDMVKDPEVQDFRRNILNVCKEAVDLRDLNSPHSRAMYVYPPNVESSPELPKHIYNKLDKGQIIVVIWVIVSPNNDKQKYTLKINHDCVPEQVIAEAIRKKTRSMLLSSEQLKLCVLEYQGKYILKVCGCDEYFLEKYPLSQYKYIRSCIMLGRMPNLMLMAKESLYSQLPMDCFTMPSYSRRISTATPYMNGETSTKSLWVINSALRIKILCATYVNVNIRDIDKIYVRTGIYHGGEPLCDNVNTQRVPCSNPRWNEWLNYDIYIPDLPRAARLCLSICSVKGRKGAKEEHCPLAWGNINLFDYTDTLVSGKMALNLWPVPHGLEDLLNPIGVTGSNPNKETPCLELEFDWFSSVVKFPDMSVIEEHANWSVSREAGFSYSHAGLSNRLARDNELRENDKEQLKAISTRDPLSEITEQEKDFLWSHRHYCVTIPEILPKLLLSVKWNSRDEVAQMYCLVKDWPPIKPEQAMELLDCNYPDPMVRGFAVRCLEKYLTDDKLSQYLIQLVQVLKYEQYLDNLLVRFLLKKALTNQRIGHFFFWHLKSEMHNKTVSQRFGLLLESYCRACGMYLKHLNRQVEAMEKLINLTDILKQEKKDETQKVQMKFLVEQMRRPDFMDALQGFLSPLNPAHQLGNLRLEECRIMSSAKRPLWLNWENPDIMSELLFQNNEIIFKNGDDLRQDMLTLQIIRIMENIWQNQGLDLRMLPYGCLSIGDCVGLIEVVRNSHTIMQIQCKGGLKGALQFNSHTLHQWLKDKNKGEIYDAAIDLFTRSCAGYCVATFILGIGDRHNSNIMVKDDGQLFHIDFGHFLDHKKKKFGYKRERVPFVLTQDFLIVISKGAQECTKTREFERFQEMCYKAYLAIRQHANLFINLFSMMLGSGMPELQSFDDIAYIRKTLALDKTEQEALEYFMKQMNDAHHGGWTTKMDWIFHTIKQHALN

`Oc1cncc(-c2nc(N3CCOCC3)c3ncn(C4CCN(Cc5ccc(F)nc5)CC4)c3n2)c1`: the IC50 in experiment [1] came out at 94 nM; in experiment [2], 61 nM.

Turning to `Oc1cccc(-c2nc(N3CCOCC3)c3ncn(C4CCN(Cc5cncc(Cl)c5)CC4)c3n2)c1`, the results for the IC50 in experiment [1], in experiment [3] and in experiment [2] were 37 nM, 200 nM and 341 nM, respectively.

On to `OCc1cccc(-c2nc(N3CCOCC3)c3ncn(C4CCN(Cc5ccc(F)cc5)CC4)c3n2)c1`, for which the IC50 was determined as 70 nM in experiment [1] and 594 nM in experiment [2].

As to `Oc1cncc(-c2nc(N3CCOCC3)c3ncn(C4CCNCC4)c3n2)c1`, the concentration for half-maximal inhibition (IC50) in experiment [1] was 14 nM; in experiment [2], 44 nM.

`Oc1cncc(-c2nc(N3CCOCC3)c3ncn(C4CCN(Cc5ccc(Cl)cc5)CC4)c3n2)c1`: the results for the IC50 in experiment [1] and in experiment [2] were 16 nM and 119 nM, respectively.

As to `Oc1cccc(-c2nc(N3CCOCC3)c3nc[nH]c3n2)c1`, the half-inhibitory concentration (IC50) in experiment [1] was 150 nM; in experiment [3], 1650 nM; in experiment [2] it was 2340 nM.

As for `OCc1cccc(-c2nc(N3CCOCC3)c3ncn(C4CCN(Cc5ccccn5)CC4)c3n2)c1`, the IC50 came out at 65 nM in experiment [1] and 776 nM in experiment [2].

With `OCc1cccc(-c2nc(N3CCOCC3)c3ncn(C4CCN(Cc5ccc(-c6ccncc6)cc5)CC4)c3n2)c1`, the concentration for half-maximal inhibition (IC50) in experiment [1] stood at 23 nM; in experiment [2], 223 nM.

As to `CN(C)CCCOc1ccc(CN2CCC(n3cnc4c(N5CCOCC5)nc(-c5cccc(CO)c5)nc43)CC2)cc1`, the half-inhibitory concentration (IC50) in experiment [4] was found to be 300 nM; in experiment [1] it was 16 nM; in experiment [2], 265 nM; with MDA-MB-361, 685 nM; in experiment [6], 512 nM. For the same compound, the inhibition result in experiment [5] is “Active”.

With `OCc1cccc(-c2nc(N3CCOCC3)c3ncn(C4CCN(Cc5ccccc5F)CC4)c3n2)c1`, the IC50 in experiment [1] was 42 nM; in experiment [2], 1100 nM.

Turning to `OCc1cccc(-c2nc(N3CCOCC3)c3ncn(C4CCNCC4)c3n2)c1`, the half-inhibitory concentration (IC50) in experiment [1] turned out to be 57 nM; in experiment [2], 683 nM.

`Oc1cccc(-c2nc(N3CCOCC3)c3ncn(C4CCN(Cc5cccnc5)CC4)c3n2)c1`: the IC50 came to 66 nM in experiment [1] and 583 nM in experiment [2].

For the compound `Oc1cccc(-c2nc(N3CCOCC3)c3ncn(C4CCN(Cc5ccccc5)CC4)c3n2)c1`, the IC50 was 75 nM in experiment [1] and 10000 nM in experiment [2].

As for `COc1ccc(CN2CCC(n3cnc4c(N5CCOCC5)nc(-c5cccc(O)c5)nc43)CC2)cn1`, the half-inhibitory concentration (IC50) in experiment [1] stood at 55 nM; in experiment [2], 306 nM.

`CC(=O)N1CCC(n2cnc3c(N4CCOCC4)nc(-c4cccc(CO)c4)nc32)CC1`: the IC50 in experiment [1] worked out at 189 nM; in experiment [2], 1380 nM.

`Oc1cccc(-c2nc(N3CCOCC3)c3ncn(C4CCNCC4)c3n2)c1`: the half-maximal inhibitory concentration (IC50) amounted to 64 nM in experiment [1], 950 nM in experiment [3] and 133 nM in experiment [2].

For the compound `Oc1cncc(-c2nc(N3CCOCC3)c3nc[nH]c3n2)c1`, the half-inhibitory concentration (IC50) came to 11 nM in experiment [1] and 47 nM in experiment [2].

With `Oc1cccc(-c2nc(N3CCOCC3)c3ncn(C4CCN(Cc5ccc(N6CCOCC6)nc5)CC4)c3n2)c1`, the IC50 in experiment [1] stood at 40 nM; in experiment [3], 152 nM; in experiment [2], 368 nM.

In the case of `OCc1cccc(-c2nc(N3CCOCC3)c3ncn(C4CCN(c5ccc(F)cc5F)CC4)c3n2)c1`, the 50% inhibitory concentration (IC50) in experiment [1] came to 44 nM; in experiment [3] it was 2050 nM; in experiment [2] it was 640 nM.

Consider `Cc1ccc(CN2CCC(n3cnc4c(N5CCOCC5)nc(-c5cncc(O)c5)nc43)CC2)cc1`, for which the concentration for half-maximal inhibition (IC50) in experiment [1] amounted to 42 nM; in experiment [2], 204 nM.
